Data published in ChEMBL document CHEMBL2385029, “Cytotoxic activities of substituted 3-(3,4,5-trimethoxybenzylidene)-1,3-dihydroindol-2-ones and studies on their mechanisms of action” (Eur J Med Chem, 2013).
Active and inactive are the calls of the source. No cut-off for these calls is given here.

Experiments:
[1] = Inhibition of bovine brain tubulin assembly after 20 mins
Bos taurus = species: Bos taurus; assay: Displacement of [3H]colchicine from bovine brain tubulin at 5 uM after 10 mins
[2] = Cytotoxicity against human colon cancer cells after 48 hrs; assay type: functional; details: Cancer cell lines
Procedure, shortened: (§1)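 NCI 60-cell panel, values averaged per subpanel. Compounds were dissolved in DMSO and first screened at a single 10⁻⁵ M dose. Active ones then went to five concentrations at ten-fold dilutions, top 10⁻⁴ M (10⁻³ M for some), with 48 h exposure.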

[3] = Cytotoxicity against human CNS cancer cells after 48 hrs; assay type: functional; details: Cancer cell lines
Procedure, shortened: as §1

[4] = Cytotoxicity against human leukemia cells after 48 hrs; assay type: functional; details: Leukemia cell
[5] = Cytotoxicity against human NSCLC cells after 48 hrs; assay type: functional
Procedure, shortened: as §1

[6] = Inhibition of nox4 expression in human B1647 cells at 10 uM after 24 hrs by Western blot analysis relative to control; assay type: functional
Procedure, shortened: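 B1647 cells treated 24 h at 10 µM. Lysates (40 µg protein per lane) run on 10% SDS-PAGE and transferred to nitrocellulose. Blots probed with anti-Nox4, with β-tubulin as loading control, and detected by chemiluminescence. Bands quantified by densitometry in arbitrary units relative to control; three independent experiments.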

[7] = biological target: T1, NADPH oxidase 4 (Homo sapiens) (UniProt Q9NPH5); assay: Inhibition of NOX4 in human nox2 silenced B1647 cells assessed as reduction of ROS production at 50 nM after 20 mins by DCFH-DA fluorescence assay; assay type: cell-based; details: 5 or 10 uM, in the assay text read “at 5 or 10 uM after 30 mins” for “at 50 nM after 20 mins”
T1 sequence (whole entry): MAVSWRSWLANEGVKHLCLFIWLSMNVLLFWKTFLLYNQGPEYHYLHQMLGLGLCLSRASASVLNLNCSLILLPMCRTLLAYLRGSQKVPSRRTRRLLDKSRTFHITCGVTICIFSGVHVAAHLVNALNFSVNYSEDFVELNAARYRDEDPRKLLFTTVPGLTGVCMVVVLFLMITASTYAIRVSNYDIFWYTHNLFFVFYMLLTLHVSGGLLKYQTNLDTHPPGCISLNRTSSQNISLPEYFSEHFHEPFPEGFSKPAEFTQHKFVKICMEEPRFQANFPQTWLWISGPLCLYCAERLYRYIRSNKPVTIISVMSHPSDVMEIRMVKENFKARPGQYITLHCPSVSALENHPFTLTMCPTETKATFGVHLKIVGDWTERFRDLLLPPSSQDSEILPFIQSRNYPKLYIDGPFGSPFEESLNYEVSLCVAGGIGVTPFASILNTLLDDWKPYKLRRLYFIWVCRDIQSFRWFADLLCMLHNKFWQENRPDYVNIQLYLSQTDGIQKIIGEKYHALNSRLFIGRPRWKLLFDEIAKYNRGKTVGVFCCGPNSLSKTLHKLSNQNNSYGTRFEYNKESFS
Procedure, shortened: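 B1647 cells nucleofected with Nox2 siRNA or scrambled siRNA (final 50 nM), used after 24–48 h. Compound treatment for 30 min, then 5 µM DCFH-DA loading for 20 min at 37 °C and DCF fluorescence read. Scrambled cells served as control.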

[8] = biological target: T1, NADPH oxidase 4 (Homo sapiens); assay: Inhibition of NOX4 in human B1647 cells assessed as reduction of ROS production after 20 mins by DCFH-DA fluorescence assay; assay type: cell-based; details: in the assay text read “after 30 mins” for “after 20 mins”
Procedure, shortened: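 B1647 cells given compound (DMSO) at 5 or 10 µM for 30 min, then at 1 × 10⁶/mL washed twice in PBS and loaded with 5 µM DCFH-DA for 20 min at 37 °C. DCF fluorescence read in multiwell plate; four independent experiments.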

B1647 = assay: Cytotoxicity against human B1647 cells at 5 to 10 uM after 24 hrs by MTT assay; assay type: functional, cell-based
Procedure, shortened: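 B1647 human AML cells grown in IMDM with 5% human serum (37 °C, 5% CO2); 10⁶ cells per well in 1 mL exposed to 5 or 10 µM compound (DMSO) for 24 h. MTT 0.5 mg/mL added for 4 h at 37 °C, formazan dissolved overnight in 10% SDS/0.01 M HCl, A570 read. Four independent experiments.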

[9] = Cytotoxicity against human prostate cancer cells after 48 hrs; assay type: functional; details: Cancer cell lines
Procedure, shortened: as §1

[10] = Cytotoxicity against human breast cancer cells after 48 hrs; assay type: functional; details: Cancer cell lines
Procedure, shortened: as §1

[11] = Cytotoxicity against human renal cancer cells after 48 hrs; assay type: functional; details: Cancer cell lines
[12] = Cytotoxicity against human melanoma cells after 48 hrs; assay type: functional; details: Melanoma cell
[13] = Cytotoxicity against human ovarian cancer cells after 48 hrs; assay type: functional; details: Cancer cell lines
Procedure, shortened: as §1

[14] = read-out: LC50 (the source's name)

Row | inhibition (Bos taurus) [%] | SMILES | IC50 [1] [µM] | GI50 [2] [µM] | GI50 [3] [µM] | TGI [3] [µM] | GI50 [4] [µM] | GI50 [5] [µM] | TGI [5] [µM] | fold change (FC) [6] | inhibition [7] | inhibition [8] | Activity (B1647) | GI50 [9] [µM] | GI50 [10] [µM] | TGI [10] [µM] | GI50 [11] [µM] | TGI [11] [µM] | GI50 [12] [µM] | GI50 [13] [µM] | TGI [13] [µM] | also measured
1 | 35 | COc1ccc2c(c1)/C(=C\c1cc(OC)c(OC)c(OC)c1)C(=O)N2 | 6.1 |  |  |  |  |  |  |  |  |  |  |  |  |  |  |  |  |  |  | 
2 |  | COc1cc(/C=C2\C(=O)Nc3ccc(Br)cc32)cc(OC)c1OC | > 20 | 6.2 | 14.8 | 56.2 | 2.1 | 9.5 | 77.6 | 0.86 | Active | Dose-dependent effect | Active | 11 | 3.2 | 45.7 | 14.1 | 75.9 | 10.2 | 17 | 69.2 | 
3 |  | COc1cc(/C=C2/C(=O)Nc3cc(C)c(O)cc32)cc(OC)c1OC | > 20 | 4 | 5.2 | 25.7 | 1.8 | 5.7 | 31.6 | 0.64 | Active | Dose-dependent effect | Active | 3.9 | 2.5 | 14.4 | 7.1 | 25.1 | 3.6 | 7.1 | 37.1 | LC50 [2]: 53.7 µM; TGI [2]: 18.2 µM; LC50 [3]: 85.1 µM; CC50 [4, 14]: 70.8 µM; CC50 [5, 14]: 79.4 µM; TGI [9]: 30.9 µM; CC50 [9, 14]: 91.2 µM; LC50 [10]: 74.1 µM; LC50 [11]: 66.1 µM; TGI [12]: 16.6 µM; CC50 [12, 14]: 53.7 µM; CC50 [13, 14]: 87.1 µM
4 | 31 | COc1cc(/N=C2\C(=O)N(Cc3ccccc3)c3ccccc32)cc(OC)c1OC | 3.3 |  |  |  |  |  |  |  |  |  |  |  |  |  |  |  |  |  |  | 
